Data taken from ChEMBL document CHEMBL1255404, “Spread of OXA-48-encoding plasmid in Turkey and beyond” (2010).

Key:
Format in all cases: functional
Escherichia coli [1] = experiment: Antimicrobial activity against Escherichia coli isolate J53 harboring pBb containing beta-lactamase OXA-48 located within transposon Tn1999.2 by Etest method
Method in brief: (§1)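 β-Lactam MICs read with Etest strips. Strains are E. coli J53 recipient and J53 transconjugants carrying OXA-48-positive plasmids recovered from clinical enterobacterial isolates.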

Escherichia coli [2] = experiment: Antimicrobial activity against Escherichia coli isolate J53 harboring p5A containing beta-lactamase OXA-48 located within transposon Tn1999 by Etest method in presence of beta-lactamase inhibitor clavulanic acid; method in brief: as §1
Escherichia coli [3] = experiment: Antimicrobial activity against Escherichia coli isolate TOP10 harboring pPR containing beta-lactamase and TEM-101 by Etest method in presence of beta-lactamase inhibitor clavulanic acid
Method in brief: (§2)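 β-Lactam MICs read with Etest strips. Strains are E. coli TOP10 host and TOP10 transformants made with plasmid DNA extract when conjugation failed. Transformants were selected on LB agar with ticarcillin 50 μg/ml.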

Klebsiella pneumoniae [4] = experiment: Antimicrobial activity against Klebsiella pneumoniae isolate Kp4A expressing beta-lactamase OXA-48 and CTX-M-15 by Etest method
Escherichia coli [5] = experiment: Antimicrobial activity against Escherichia coli isolate J53 harboring pI-2 containing beta-lactamase OXA-48 located within transposon Tn1999.2 by Etest method; method in brief: as §1
Escherichia coli [6] = experiment: Antimicrobial activity against Escherichia coli isolate J53 harboring pE containing beta-lactamase OXA-48 located within transposon Tn1999.2 by Etest method; method in brief: as §1
Escherichia coli [7] = experiment: Antimicrobial activity against Escherichia coli isolate J53 harboring p6A containing beta-lactamase OXA-48 located within transposon Tn1999 by Etest method in presence of beta-lactamase inhibitor clavulanic acid; method in brief: as §1
Escherichia coli [8] = experiment: Antimicrobial activity against Escherichia coli isolate J53 harboring pI-2 containing beta-lactamase OXA-48 located within transposon Tn1999.2 by Etest method in presence of beta-lactamase inhibitor clavulanic acid; method in brief: as §1
Escherichia coli [9] = experiment: Antimicrobial activity against Escherichia coli isolate J53 harboring pCF containing beta-lactamase OXA-48 located within transposon Tn1999 by Etest method; method in brief: as §1
Escherichia coli [10] = experiment: Antimicrobial activity against Escherichia coli isolate J53 harboring pBEL containing beta-lactamase OXA-48 located within transposon Tn1999.2 by Etest method; method in brief: as §1
Escherichia coli [11] = experiment: Antimicrobial activity against Escherichia coli isolate J53 harboring pEnc1 containing beta-lactamase OXA-48 located within transposon Tn1999 by Etest method in presence of beta-lactamase inhibitor clavulanic acid; method in brief: as §1
Klebsiella pneumoniae [12] = experiment: Antimicrobial activity against Klebsiella pneumoniae isolate KpBIC expressing beta-lactamase OXA-48 by Etest method
Method in brief: (§3)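 MICs of β-lactams read from Etest strips. The test organisms are carbapenem-resistant, OXA-48-positive clinical Enterobacteriaceae isolates recovered from Turkey, Lebanon, Egypt, France and Belgium.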

Escherichia coli [13] = experiment: Antimicrobial activity against Escherichia coli isolate TOP10 by Etest method in presence of beta-lactamase inhibitor clavulanic acid; method in brief: as §2
Escherichia coli [14] = experiment: Antimicrobial activity against Escherichia coli isolate J53 harboring p5A containing beta-lactamase OXA-48 located within transposon Tn1999 by Etest method; method in brief: as §1
Klebsiella pneumoniae [15] = experiment: Antimicrobial activity against Klebsiella pneumoniae isolate KpL expressing beta-lactamase OXA-48 by Etest method in presence of beta-lactamase inhibitor clavulanic acid; method in brief: as §3
Escherichia coli [16] = experiment: Antimicrobial activity against Escherichia coli isolate J53 harboring p7A containing beta-lactamase OXA-48 located within transposon Tn1999 by Etest method in presence of beta-lactamase inhibitor clavulanic acid; method in brief: as §1
Escherichia coli [17] = experiment: Antimicrobial activity against Escherichia coli isolate J53 harboring pL containing beta-lactamase OXA-48 located within transposon Tn1999.2 by Etest method in presence of beta-lactamase inhibitor clavulanic acid; method in brief: as §1
Providencia rettgeri [18] = experiment: Antimicrobial activity against Providencia rettgeri isolate expressing beta-lactamase OXA-48 and TEM-101 by Etest method in presence of beta-lactamase inhibitor clavulanic acid; method in brief: as §3
Klebsiella pneumoniae [19] = experiment: Antimicrobial activity against Klebsiella pneumoniae isolate KpI-1 expressing beta-lactamase OXA-48 and CTX-M-15 by Etest method
Escherichia coli [20] = experiment: Antimicrobial activity against Escherichia coli isolate J53 harboring p4A containing beta-lactamase OXA-48 located within transposon Tn1999 by Etest method in presence of beta-lactamase inhibitor clavulanic acid; method in brief: as §1
Klebsiella pneumoniae [21] = experiment: Antimicrobial activity against Klebsiella pneumoniae isolate KpE expressing beta-lactamase OXA-48 and CTX-M-15 by Etest method
Escherichia coli [22] = experiment: Antimicrobial activity against Escherichia coli isolate TOP10 harboring pBIC containing beta-lactamase OXA-48 located within transposon Tn1999.2 by Etest method; method in brief: as §2
Klebsiella pneumoniae [23] = experiment: Antimicrobial activity against Klebsiella pneumoniae isolate Kp7A expressing beta-lactamase OXA-48 by Etest method in presence of beta-lactamase inhibitor clavulanic acid; method in brief: as §3
Providencia rettgeri [24] = experiment: Antimicrobial activity against Providencia rettgeri isolate expressing beta-lactamase OXA-48 and TEM-101 by Etest method
Escherichia coli [25] = experiment: Antimicrobial activity against Escherichia coli isolate A expressing beta-lactamase OXA-48 and TEM-150 by Etest method in presence of beta-lactamase inhibitor clavulanic acid; method in brief: as §3
Escherichia coli [26] = experiment: Antimicrobial activity against Escherichia coli isolate J53 harboring pA-1 containing beta-lactamase OXA-48 located within transposon Tn1999 by Etest method; method in brief: as §1
Klebsiella pneumoniae [27] = experiment: Antimicrobial activity against Klebsiella pneumoniae isolate Kp5A expressing beta-lactamase OXA-48 and SHV-5 by Etest method
Klebsiella pneumoniae [28] = experiment: Antimicrobial activity against Klebsiella pneumoniae isolate Kp3A expressing beta-lactamase OXA-48 by Etest method; method in brief: as §3
Klebsiella pneumoniae [29] = experiment: Antimicrobial activity against Klebsiella pneumoniae isolate Kp11978 expressing beta-lactamase OXA-48, SHV-2a and TEM-1 by Etest method in presence of beta-lactamase inhibitor clavulanic acid; method in brief: as §3
Klebsiella pneumoniae [30] = experiment: Antimicrobial activity against Klebsiella pneumoniae isolate KpI-1 expressing beta-lactamase OXA-48 and CTX-M-15 by Etest method in presence of beta-lactamase inhibitor clavulanic acid; method in brief: as §3
Escherichia coli [31] = experiment: Antimicrobial activity against Escherichia coli isolate TOP10 harboring pPR containing beta-lactamase and TEM-101 by Etest method; method in brief: as §2
Escherichia coli [32] = experiment: Antimicrobial activity against Escherichia coli isolate J53 harboring pL containing beta-lactamase OXA-48 located within transposon Tn1999.2 by Etest method; method in brief: as §1
Enterobacter cloacae [33] = experiment: Antimicrobial activity against Enterobacter cloacae isolate 1 expressing beta-lactamase OXA-48 and SHV-5 by Etest method in presence of beta-lactamase inhibitor clavulanic acid; method in brief: as §3
Escherichia coli [34] = experiment: Antimicrobial activity against Escherichia coli isolate A expressing beta-lactamase OXA-48 and TEM-150 by Etest method
Escherichia coli [35] = experiment: Antimicrobial activity against Escherichia coli isolate J53 harboring p3A containing beta-lactamase OXA-48 located within transposon Tn1999 by Etest method; method in brief: as §1
Enterobacter cloacae [36] = experiment: Antimicrobial activity against Enterobacter cloacae isolate 2 expressing beta-lactamase OXA-48 and SHV-5 by Etest method
Klebsiella pneumoniae [37] = experiment: Antimicrobial activity against Klebsiella pneumoniae isolate Kp6A expressing beta-lactamase OXA-48 and TEM-150 by Etest method in presence of beta-lactamase inhibitor clavulanic acid; method in brief: as §3

Row | Compound | MIC (Escherichia coli [1]) | MIC (Escherichia coli [2]) | MIC (Escherichia coli [3]) | MIC (Klebsiella pneumoniae [4]) | MIC (Escherichia coli [5]) | MIC (Escherichia coli [6]) | MIC (Escherichia coli [7]) | MIC (Escherichia coli [8]) | MIC (Escherichia coli [9]) | MIC (Escherichia coli [10]) | MIC (Escherichia coli [11]) | MIC (Klebsiella pneumoniae [12]) | MIC (Escherichia coli [13]) | MIC (Escherichia coli [14]) | MIC (Klebsiella pneumoniae [15]) | MIC (Escherichia coli [16]) | MIC (Escherichia coli [17]) | MIC (Providencia rettgeri [18]) | MIC (Klebsiella pneumoniae [19]) | MIC (Escherichia coli [20]) | further results
1 | CC1(C)S[C@@H]2[C@H](NC(=O)[C@H](N)c3ccc(O)cc3)C(=O)N2[C@H]1C(=O)O [AMOXICILLIN] | > 512 µg/mL | > 512 µg/mL | > 256 µg/mL | > 512 µg/mL | > 512 µg/mL | > 512 µg/mL | > 512 µg/mL | > 512 µg/mL | > 512 µg/mL | > 256 µg/mL | > 512 µg/mL | > 512 µg/mL | 4 µg/mL | > 512 µg/mL | > 256 µg/mL | > 512 µg/mL | > 256 µg/mL | > 256 µg/mL | > 512 µg/mL | > 512 µg/mL | MIC (Klebsiella pneumoniae [21]): > 512 µg/mL; MIC (Escherichia coli [22]): > 512 µg/mL; MIC (Klebsiella pneumoniae [23]): > 512 µg/mL; MIC (Providencia rettgeri [24]): > 256 µg/mL; MIC (Escherichia coli [25]): > 256 µg/mL; MIC (Escherichia coli [26]): > 512 µg/mL; MIC (Klebsiella pneumoniae [27]): > 512 µg/mL; MIC (Klebsiella pneumoniae [28]): > 512 µg/mL; MIC (Klebsiella pneumoniae [29]): > 512 µg/mL; MIC (Klebsiella pneumoniae [30]): > 512 µg/mL; MIC (Escherichia coli [31]): > 256 µg/mL; MIC (Escherichia coli [32]): > 256 µg/mL; MIC (Enterobacter cloacae [33]): > 512 µg/mL; MIC (Escherichia coli [34]): > 256 µg/mL; MIC (Escherichia coli [35]): > 512 µg/mL; MIC (Enterobacter cloacae [36]): > 512 µg/mL; MIC (Klebsiella pneumoniae [37]): > 512 µg/mL
2 | CC1(C)S[C@@H]2[C@H](NC(=O)[C@H](C(=O)O)c3ccsc3)C(=O)N2[C@H]1C(=O)O [TICARCILLIN] | > 512 µg/mL | > 512 µg/mL | > 256 µg/mL | > 512 µg/mL | > 512 µg/mL | > 512 µg/mL | > 512 µg/mL | > 512 µg/mL | > 512 µg/mL | > 256 µg/mL | > 512 µg/mL | > 512 µg/mL | 4 µg/mL | > 512 µg/mL | > 256 µg/mL | > 512 µg/mL | > 256 µg/mL | > 256 µg/mL | > 512 µg/mL | > 512 µg/mL | MIC (Klebsiella pneumoniae [21]): > 512 µg/mL; MIC (Escherichia coli [22]): > 512 µg/mL; MIC (Klebsiella pneumoniae [23]): > 512 µg/mL; MIC (Providencia rettgeri [24]): > 256 µg/mL; MIC (Escherichia coli [25]): > 256 µg/mL; MIC (Escherichia coli [26]): > 512 µg/mL; MIC (Klebsiella pneumoniae [27]): > 512 µg/mL; MIC (Klebsiella pneumoniae [28]): > 512 µg/mL; MIC (Klebsiella pneumoniae [29]): > 512 µg/mL; MIC (Klebsiella pneumoniae [30]): > 512 µg/mL; MIC (Escherichia coli [31]): > 256 µg/mL; MIC (Escherichia coli [32]): > 256 µg/mL; MIC (Enterobacter cloacae [33]): > 512 µg/mL; MIC (Escherichia coli [34]): > 256 µg/mL; MIC (Escherichia coli [35]): > 512 µg/mL; MIC (Enterobacter cloacae [36]): > 512 µg/mL; MIC (Klebsiella pneumoniae [37]): > 512 µg/mL
